ChEMBL document CHEMBL1154573, “New 7,20:14,20-diepoxy ent-kauranoids from Isodon xerophilus” (J Nat Prod, 2000)
Values after ≈ are worked out from the molar mass of the structure shown.

How the values were obtained:
Assay type in all cases: functional, cell-based
[1] = tested on: MKN-28; experiment: Cytotoxicity against human MKN28 cells after 48 hrs by MTT assay; conditions: MKN-28, 48 h
Outline: (§1)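 MTT reduction assay. Cells in log-phase growth were seeded at 4 × 10⁴ cells/mL and exposed in four replicates to drug at 10⁻⁴–10⁻⁸ mol/L for 48 h at 37 °C in humidified 5% CO₂. MTT (5 mg/mL solution) was then added for a further 4 h. Formazan was dissolved in 10% SDS–5% isobutanol–HCl for 12 h at room temperature. OD was read at 570 and 630 nm, and IC50 was derived. Negative controls were saline or 1% or 0.1% DMSO.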

[2] = tested on: K562; experiment: Cytotoxicity against human K562 cells after 48 hrs by MTT assay; conditions: K562, 48 h; outline: as §1
[3] = tested on: HL-60; experiment: Cytotoxicity against human HL60 cells after 48 hrs by MTT assay; conditions: HL-60, 48 h; outline: as §1
[4] = Cytotoxicity against human HCT cells after 48 hrs by MTT assay; outline: as §1

C=C1C(=O)[C@@]23[C@@H]4O[C@H]5O[C@@]2(O)[C@@H](O)[C@@H]2C(C)(C)CCC[C@]52[C@@H]3[C@@H](O)C[C@@H]14 [MACROCALIN B]
IC50 [1]: 1.68 µg/mL (≈ 4.64 µM) | IC50 [2]: 8.07 µg/mL (≈ 22.3 µM) | IC50 [3]: 2.05 µg/mL (≈ 5.66 µM)

O=C1c2c(O)ccc(O)c2C(=O)c2c(NCCNCCO)ccc(NCCNCCO)c21 [MITOXANTRONE]
IC50 [4]: 1.54 µg/mL (≈ 3.46 µM) | IC50 [1]: 0.02 µg/mL (≈ 0.045 µM) | IC50 [2]: 0.0334 µg/mL (≈ 0.0751 µM) | IC50 [3]: 0.29 µg/mL (≈ 0.652 µM)

C=C1C(=O)[C@@]23[C@@H]4O[C@H]5O[C@@]2(O)[C@@H](O)[C@@H]2C(C)(C)CCC[C@]52[C@@H]3[C@@H](OC(C)=O)C[C@@H]14 [XEROPHILUSIN A]
IC50 [1]: 0.12 µg/mL (≈ 0.297 µM) | IC50 [2]: 2.22 µg/mL (≈ 5.49 µM) | IC50 [3]: 0.45 µg/mL (≈ 1.11 µM)

C=C1C(=O)[C@@]23[C@@H]4O[C@H]5O[C@@]2(O)[C@@H](O)[C@@H]2C(C)(C)CCC[C@]52[C@@H]3CC[C@@H]14 [XEROPHILUSIN B]
IC50 [1]: 0.17 µg/mL (≈ 0.491 µM) | IC50 [2]: 0.73 µg/mL (≈ 2.11 µM) | IC50 [3]: 0.29 µg/mL (≈ 0.837 µM)
